Experimental data published in ChEMBL document CHEMBL4823270, “A first-in-class anticancer dual HDAC2/FAK inhibitors bearing hydroxamates/benzamides capped by pyridinyl-1,2,4-triazoles” (Eur J Med Chem, 2021).

What was measured:
A498 [1] = assay: Growth inhibition of human A498 cells at 10 uM incubated for 24 hrs by MTT assay relative to control; format: functional; conditions: read-out: GI
Procedure, shortened: (§1)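 Cells seeded at 1 × 10^4 per well, cultured overnight, then exposed to 10 μM compound or DMSO (negative control) for 24 h. After a PBS wash, MTT (2 mg/ml) was added for 4 h at 37°C and formazan dissolved in DMSO. OD read at 570 nm. Growth inhibition = 1 − (OD treated/OD control); at least three independent experiments.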

HCT-116 = assay: Growth inhibition of human HCT-116 cells at 10 uM incubated for 24 hrs by MTT assay relative to control; format: functional; conditions: read-out: GI; procedure, shortened: as §1
KG-1 = assay: Growth inhibition of human KG-1 cells at 10 uM incubated for 24 hrs by MTT assay relative to control; format: functional; conditions: KG-1, 24 h; procedure, shortened: as §1
[2] = target: T1, Protein deacetylase HDAC6 (Homo sapiens, UniProt Q9UBN7); assay: Inhibition of human full-length recombinant HDAC6 preincubated for 5 mins followed by HDAC substrate addition and further incubated for 45 mins by fluorescence microplate reader assay
T1 sequence (Q9UBN7 whole entry): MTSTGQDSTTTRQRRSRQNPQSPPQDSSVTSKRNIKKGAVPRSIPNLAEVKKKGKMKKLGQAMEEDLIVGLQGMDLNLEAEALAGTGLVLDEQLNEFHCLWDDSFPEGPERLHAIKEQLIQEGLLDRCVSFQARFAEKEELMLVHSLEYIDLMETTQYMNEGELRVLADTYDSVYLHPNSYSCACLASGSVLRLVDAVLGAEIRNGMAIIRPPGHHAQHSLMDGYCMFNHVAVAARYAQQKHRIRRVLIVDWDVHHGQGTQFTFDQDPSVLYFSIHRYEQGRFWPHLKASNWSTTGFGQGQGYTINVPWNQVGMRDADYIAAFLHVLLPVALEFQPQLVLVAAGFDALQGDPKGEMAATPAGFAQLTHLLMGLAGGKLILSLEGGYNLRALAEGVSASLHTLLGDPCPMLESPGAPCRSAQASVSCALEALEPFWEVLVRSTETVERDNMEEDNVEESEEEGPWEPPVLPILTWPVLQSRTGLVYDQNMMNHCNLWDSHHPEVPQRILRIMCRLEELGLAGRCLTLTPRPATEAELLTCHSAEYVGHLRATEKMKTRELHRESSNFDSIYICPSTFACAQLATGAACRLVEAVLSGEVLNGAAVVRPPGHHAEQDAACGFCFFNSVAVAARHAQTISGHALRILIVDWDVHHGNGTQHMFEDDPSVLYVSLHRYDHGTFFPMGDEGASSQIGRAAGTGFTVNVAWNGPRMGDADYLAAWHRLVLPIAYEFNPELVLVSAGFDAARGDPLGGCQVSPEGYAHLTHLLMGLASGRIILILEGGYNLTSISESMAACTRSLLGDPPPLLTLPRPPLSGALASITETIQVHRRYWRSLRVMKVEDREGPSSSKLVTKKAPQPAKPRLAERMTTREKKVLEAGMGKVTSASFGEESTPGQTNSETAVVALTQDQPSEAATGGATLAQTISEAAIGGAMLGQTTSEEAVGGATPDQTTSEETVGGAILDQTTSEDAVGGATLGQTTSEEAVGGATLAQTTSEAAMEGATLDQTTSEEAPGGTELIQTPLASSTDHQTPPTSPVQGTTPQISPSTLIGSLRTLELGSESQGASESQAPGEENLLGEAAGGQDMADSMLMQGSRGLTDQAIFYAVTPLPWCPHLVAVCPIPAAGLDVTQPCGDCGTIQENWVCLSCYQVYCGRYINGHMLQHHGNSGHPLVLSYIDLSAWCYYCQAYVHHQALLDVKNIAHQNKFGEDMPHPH

Histone deacetylase 2 = Histone deacetylase 2 (Homo sapiens, UniProt Q92769); assay: Inhibition of human full-length recombinant HDAC2 preincubated for 5 mins followed by HDAC substrate addition and further incubated for 45 mins by fluorescence microplate reader assay
HT-29 = assay: Growth inhibition of human HT-29 cells at 10 uM incubated for 24 hrs by MTT assay relative to control; format: functional; conditions: read-out: GI; procedure, shortened: as §1
CAKI-1 [3] = assay: Antiproliferative activity against human CAKI-1 cells assessed as cell growth inhibition incubated for 24 hrs by MTT assay; format: functional, cell-based; conditions: CAKI-1, 24 h
Histone deacetylase 1 = Histone deacetylase 1 (Homo sapiens, UniProt Q13547); assay: Inhibition of human full-length recombinant HDAC1 preincubated for 5 mins followed by HDAC substrate addition and further incubated for 45 mins by fluorescence microplate reader assay
Histone deacetylase 8 = target: T2, Histone deacetylase 8 (Homo sapiens, UniProt Q9BY41); assay: Inhibition of human full-length recombinant C-terminal His-tagged HDAC8 expressed in baculovirus infected Sf9 insect cells preincubated for 5 mins followed by HDAC substrate addition and further incubated for 45 mins by fluorescence microplate reader assay
T2 sequence (Q9BY41 whole entry): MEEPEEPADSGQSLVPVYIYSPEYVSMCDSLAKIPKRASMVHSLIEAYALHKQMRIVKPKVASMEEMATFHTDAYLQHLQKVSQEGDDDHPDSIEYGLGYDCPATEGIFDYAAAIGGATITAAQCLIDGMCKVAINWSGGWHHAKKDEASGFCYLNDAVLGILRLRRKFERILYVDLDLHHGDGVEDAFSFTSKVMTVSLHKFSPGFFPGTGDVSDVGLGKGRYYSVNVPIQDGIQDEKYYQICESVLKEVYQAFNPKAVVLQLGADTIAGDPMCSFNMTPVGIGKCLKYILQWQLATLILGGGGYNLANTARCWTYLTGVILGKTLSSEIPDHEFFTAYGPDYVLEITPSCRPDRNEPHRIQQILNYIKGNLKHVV

K562 = assay: Growth inhibition of human K562 cells at 10 uM incubated for 24 hrs by MTT assay relative to control; format: functional; conditions: read-out: GI; procedure, shortened: as §1
Histone deacetylase 3 = Histone deacetylase 3 (Homo sapiens, UniProt O15379); assay: Inhibition of human full-length recombinant HDAC3 preincubated for 5 mins followed by HDAC substrate addition and further incubated for 45 mins by fluorescence microplate reader assay
Focal adhesion kinase 1 = Focal adhesion kinase 1 (Homo sapiens, UniProt Q05397); assay: Inhibition of FAK (unknown origin) by FRET-based Z'-Lyte assay
Procedure, shortened: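 Recombinant FAK kinase activity measured with the FRET-based Z'-LYTE format; the same platform was used for a kinase panel (FAK, FLT, FRK, IGF-1R, BTK). IC50 values determined.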

A498 [4] = assay: Antiproliferative activity against human A498 cells assessed as cell growth inhibition incubated for 24 hrs by MTT assay; format: functional, cell-based; conditions: A498, 24 h
CAKI-1 [5] = assay: Growth inhibition of human CAKI-1 cells at 10 uM incubated for 24 hrs by MTT assay relative to control; format: functional; conditions: read-out: GI; procedure, shortened: as §1

Histone deacetylase 2, sequence (Q92769 whole entry): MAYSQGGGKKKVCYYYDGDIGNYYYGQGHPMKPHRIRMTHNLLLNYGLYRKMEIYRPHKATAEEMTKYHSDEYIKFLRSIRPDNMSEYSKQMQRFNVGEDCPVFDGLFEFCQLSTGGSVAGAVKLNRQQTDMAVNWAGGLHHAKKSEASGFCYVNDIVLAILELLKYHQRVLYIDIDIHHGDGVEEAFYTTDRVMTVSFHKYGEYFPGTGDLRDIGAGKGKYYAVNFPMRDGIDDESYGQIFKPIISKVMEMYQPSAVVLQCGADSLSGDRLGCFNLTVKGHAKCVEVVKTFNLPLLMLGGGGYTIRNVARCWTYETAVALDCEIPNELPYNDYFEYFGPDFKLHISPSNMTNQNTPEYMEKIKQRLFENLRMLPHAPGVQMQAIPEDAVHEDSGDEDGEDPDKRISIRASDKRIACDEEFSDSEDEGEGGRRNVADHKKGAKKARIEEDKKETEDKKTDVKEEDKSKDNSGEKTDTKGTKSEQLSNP
Focal adhesion kinase 1, sequence (Q05397 whole entry): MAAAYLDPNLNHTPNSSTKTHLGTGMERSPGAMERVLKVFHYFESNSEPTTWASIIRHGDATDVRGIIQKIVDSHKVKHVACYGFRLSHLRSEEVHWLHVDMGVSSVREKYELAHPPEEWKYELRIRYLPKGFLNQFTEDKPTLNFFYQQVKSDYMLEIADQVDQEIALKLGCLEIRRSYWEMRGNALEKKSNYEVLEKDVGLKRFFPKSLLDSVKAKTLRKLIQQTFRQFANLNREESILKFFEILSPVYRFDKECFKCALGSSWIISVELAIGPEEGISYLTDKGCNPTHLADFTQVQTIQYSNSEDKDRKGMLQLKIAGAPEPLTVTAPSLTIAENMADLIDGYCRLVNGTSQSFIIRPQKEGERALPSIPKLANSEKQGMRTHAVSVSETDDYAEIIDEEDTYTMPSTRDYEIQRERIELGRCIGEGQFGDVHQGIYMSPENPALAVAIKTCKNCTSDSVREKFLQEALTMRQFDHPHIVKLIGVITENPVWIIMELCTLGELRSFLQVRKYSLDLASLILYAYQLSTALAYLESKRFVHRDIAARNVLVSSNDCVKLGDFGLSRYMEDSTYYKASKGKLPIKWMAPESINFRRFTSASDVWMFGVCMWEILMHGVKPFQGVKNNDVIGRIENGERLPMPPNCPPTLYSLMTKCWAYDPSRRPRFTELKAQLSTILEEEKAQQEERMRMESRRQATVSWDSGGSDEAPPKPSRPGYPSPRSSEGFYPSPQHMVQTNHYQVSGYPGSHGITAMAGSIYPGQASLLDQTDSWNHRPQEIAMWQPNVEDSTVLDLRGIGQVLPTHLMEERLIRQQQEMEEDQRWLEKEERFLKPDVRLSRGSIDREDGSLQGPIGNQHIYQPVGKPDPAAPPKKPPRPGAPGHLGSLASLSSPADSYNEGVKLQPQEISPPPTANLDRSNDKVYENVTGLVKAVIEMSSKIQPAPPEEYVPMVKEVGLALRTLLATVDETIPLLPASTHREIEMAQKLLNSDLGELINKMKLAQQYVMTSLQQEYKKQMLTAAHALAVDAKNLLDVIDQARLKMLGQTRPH
Histone deacetylase 3, sequence (O15379 whole entry): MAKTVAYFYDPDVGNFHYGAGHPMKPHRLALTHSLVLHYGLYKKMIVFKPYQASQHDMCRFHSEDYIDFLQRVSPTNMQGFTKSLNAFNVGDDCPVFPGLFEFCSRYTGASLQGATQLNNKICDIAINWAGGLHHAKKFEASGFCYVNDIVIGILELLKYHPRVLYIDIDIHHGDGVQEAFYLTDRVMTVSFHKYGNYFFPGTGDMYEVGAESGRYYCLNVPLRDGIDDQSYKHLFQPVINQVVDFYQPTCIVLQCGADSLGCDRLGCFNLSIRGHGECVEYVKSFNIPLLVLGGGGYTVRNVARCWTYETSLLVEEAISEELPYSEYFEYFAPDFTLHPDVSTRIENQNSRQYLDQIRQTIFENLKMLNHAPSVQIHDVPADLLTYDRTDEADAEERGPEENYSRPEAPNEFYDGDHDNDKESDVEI
Histone deacetylase 1, sequence (Q13547 whole entry): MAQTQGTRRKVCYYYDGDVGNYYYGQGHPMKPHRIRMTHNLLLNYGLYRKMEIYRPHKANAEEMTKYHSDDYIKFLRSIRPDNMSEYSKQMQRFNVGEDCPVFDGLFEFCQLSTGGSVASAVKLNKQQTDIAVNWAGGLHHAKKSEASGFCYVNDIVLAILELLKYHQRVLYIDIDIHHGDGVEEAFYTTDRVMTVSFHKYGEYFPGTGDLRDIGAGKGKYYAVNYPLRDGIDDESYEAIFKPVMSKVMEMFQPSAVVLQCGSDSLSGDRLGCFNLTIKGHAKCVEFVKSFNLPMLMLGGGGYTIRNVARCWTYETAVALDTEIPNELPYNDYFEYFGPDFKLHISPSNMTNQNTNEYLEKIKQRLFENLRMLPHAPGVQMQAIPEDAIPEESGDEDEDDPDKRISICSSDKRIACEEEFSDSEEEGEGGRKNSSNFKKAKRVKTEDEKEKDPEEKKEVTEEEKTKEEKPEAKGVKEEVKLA

Row | SMILES | inhibition of growth at 10 µM (A498 [1]) | inhibition of growth at 10 µM (HCT-116) | inhibition in vitro at 10 µM (KG-1) | IC50 [2] | IC50 (Histone deacetylase 2) | inhibition of growth at 10 µM (HT-29) | IC50 (CAKI-1 [3]) | IC50 (Histone deacetylase 1) | IC50 (Histone deacetylase 8) | inhibition of growth at 10 µM (K562) | IC50 (Histone deacetylase 3) | IC50 (Focal adhesion kinase 1) | IC50 (A498 [4]) | inhibition of growth at 10 µM (CAKI-1 [5])
1 | O=C(CCCCCSc1nnc(-c2ccncc2)n1-c1ccccc1)NO | 4.36% | 3.56% | 11.2% | 246 µM | 32.4 µM | 1.09% | 92.4 µM | > 300 µM | > 300 µM | 8.34% | > 300 µM | 0.425 µM | 174 µM | –
2 | C=CCn1c(SCc2ccc(C(=O)Nc3ccccc3N)cc2)nnc1-c1ccncc1 | 97.1% | 80.5% | 87.5% | 9.96 µM | 1.28 µM | 70.7% | 1.6 µM | 11.8 µM | 22.5 µM | 90.1% | 42.1 µM | 0.0156 µM | 1.42 µM | 94.8%
3 | CCn1c(SCCCCCC(=O)O)nnc1-c1ccncc1 | 4.13% | 2.15% | 7.34% | > 300 µM | 26.4 µM | 9.34% | – | 184 µM | > 300 µM | 1.58% | 156 µM | 0.0762 µM | 125 µM | 1.06%
4 | Cn1c(SCc2ccc(C(=O)NO)cc2)nnc1-c1ccncc1 | 31.8% | – | 72.1% | 14.4 µM | 4.35 µM | 54% | 11 µM | 14.2 µM | 29.8 µM | 16% | 56.4 µM | 0.0643 µM | 20.9 µM | 48.2%
5 | O=C(O)CCCCCSc1nnc(-c2ccncc2)n1-c1ccccc1 | 89.3% | 78.5% | 67.2% | 10.9 µM | 0.64 µM | 80.5% | 1.89 µM | 8.95 µM | 11.1 µM | 72.7% | 21.1 µM | 0.0361 µM | 2.35 µM | 94.8%
6 | CCn1c(SCc2ccc(C(=O)Nc3ccccc3N)cc2)nnc1-c1ccncc1 | 1.18% | 1.85% | 5.91% | > 300 µM | 40.1 µM | 1.22% | 80.7 µM | > 300 µM | > 300 µM | 8.67% | > 300 µM | 0.112 µM | 124 µM | 12.1%
7 | C=CCn1c(SCCCCCC(=O)O)nnc1-c1ccncc1 | 11.4% | 16.2% | 15.4% | > 300 µM | 10.1 µM | 21.2% | 164 µM | 98.2 µM | > 300 µM | 2.95% | 246 µM | 0.124 µM | 85.3 µM | 3.25%
8 | O=C(NO)c1ccc(CSc2nnc(-c3ccncc3)n2-c2ccccc2)cc1 | 56.9% | 29.3% | 50.9% | 6.93 µM | 9.76 µM | 42.7% | 7.13 µM | 15 µM | 12.8 µM | 39.1% | 18 µM | 0.0224 µM | 8.76 µM | 61.9%
9 | CCn1c(SCc2ccc(C(=O)NO)cc2)nnc1-c1ccncc1 | 1.67% | 1.03% | 7.12% | > 300 µM | 30.4 µM | 8.34% | 322 µM | > 300 µM | > 300 µM | 14.3% | 174 µM | 0.254 µM | 203 µM | 9.34%
10 | CCCC(CCC)C(=O)O [VALPROIC ACID] | – | – | – | 215 µM | – | – | 2830 µM | 84.2 µM | – | – | – | – | 2140 µM | –
11 | C=CCn1c(SCCCCCC(=O)NO)nnc1-c1ccncc1 | 11.1% | 2.07% | 5.91% | 288 µM | 11.7 µM | 41.3% | 89.4 µM | > 300 µM | 11.1 µM | 16.1% | 222 µM | 0.189 µM | 76.4 µM | 8.62%
12 | C=CCn1c(SCc2ccc(C(=O)NO)cc2)nnc1-c1ccncc1 | 44.9% | 44.1% | 62% | 9.86 µM | 11.2 µM | 25.3% | 9.56 µM | 19.6 µM | 28.4 µM | 36.1% | 20.7 µM | 0.0461 µM | 13.2 µM | 50.2%
13 | CCn1c(SCCCCCC(=O)Nc2ccccc2N)nnc1-c1ccncc1 | 22.3% | 6.35% | 3.64% | > 300 µM | 27.1 µM | 18.6% | 98.3 µM | > 300 µM | 198 µM | 10.4% | > 300 µM | 0.141 µM | 77.6 µM | 8.91%
14 | CNC(=O)c1ccccc1Nc1nc(Nc2ccc(N3CCOCC3)cc2OC)ncc1Cl | – | – | – | – | – | – | 1.05 µM | – | – | – | – | – | 0.81 µM | –
